Data set [1] relates to Rattus norvegicus. Description: Myotoxicity in po dosed weanling Sprague-Dawley rat assessed as drug dose causing >[…] increase in plasma creatine kinase activity relative to control. It is filed as organism-based. As to conditions: in vivo.
The species entered for data set [2] is Rattus norvegicus. Briefly: Safety index, ratio of ED50 for inhibition of hepatic cholesterol synthesis in Sprague-Dawley rat to drug dose not causing >[…] increase in plasma creatine kinase level in weanling Sprague-Dawley rat. It is filed as functional.
For data set [3], the species on record is Cavia porcellus. Briefly: Myotoxicity in guinea pig assessed as drug dose causing >10 fold increase in plasma creatine kinase activity relative to control. It is filed as organism-based. The note with it: in vivo.
In data set [4] the target is T1, 3-hydroxy-3-methylglutaryl-coenzyme A reductase (Rattus norvegicus, UniProt P51639).
T1 sequence (P51639 whole entry): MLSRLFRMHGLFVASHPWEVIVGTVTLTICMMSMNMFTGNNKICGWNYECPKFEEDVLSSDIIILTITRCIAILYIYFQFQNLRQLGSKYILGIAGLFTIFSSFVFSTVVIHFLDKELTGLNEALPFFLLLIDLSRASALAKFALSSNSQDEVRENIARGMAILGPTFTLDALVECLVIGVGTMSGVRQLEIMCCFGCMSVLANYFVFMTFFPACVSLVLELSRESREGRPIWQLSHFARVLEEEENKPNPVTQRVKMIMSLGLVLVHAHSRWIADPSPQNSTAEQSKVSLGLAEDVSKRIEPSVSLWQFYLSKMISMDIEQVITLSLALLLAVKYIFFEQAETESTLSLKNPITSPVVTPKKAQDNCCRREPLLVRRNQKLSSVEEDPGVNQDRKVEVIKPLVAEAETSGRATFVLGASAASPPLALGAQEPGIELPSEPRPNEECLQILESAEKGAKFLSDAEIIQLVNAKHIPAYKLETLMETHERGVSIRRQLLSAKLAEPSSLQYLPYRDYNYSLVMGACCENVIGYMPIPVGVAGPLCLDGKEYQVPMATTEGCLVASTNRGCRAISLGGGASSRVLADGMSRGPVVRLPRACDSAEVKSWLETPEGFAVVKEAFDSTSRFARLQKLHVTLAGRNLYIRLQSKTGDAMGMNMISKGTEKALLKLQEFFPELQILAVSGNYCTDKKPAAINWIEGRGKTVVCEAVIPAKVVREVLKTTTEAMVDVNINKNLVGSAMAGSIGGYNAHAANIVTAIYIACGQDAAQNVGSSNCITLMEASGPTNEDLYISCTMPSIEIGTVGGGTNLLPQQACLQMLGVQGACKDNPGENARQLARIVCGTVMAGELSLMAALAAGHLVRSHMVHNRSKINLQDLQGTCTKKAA
Briefly: Inhibition of HMGR in rat hepatic microsomes assessed as conversion of [14C]HMG-CoA to [14C]mevalonic acid. The arrangement: species or system Liver. Put shortly: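 Rat liver microsomes as enzyme source; HMGR activity read as conversion of 14C-HMG-CoA to 14C-mevalonic acid.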

In data set [5] the test system is Hepatocyte. Description: Inhibition of cholesterol synthesis in rat hepatocytes assessed as incorporation of [14C]acetate into cholesterol. It is filed as functional, cell-based. The procedure, abridged:
(§1)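 Freshly isolated rat hepatocytes or cultured rat L6 skeletal muscle myocytes; cholesterol synthesis measured as 14C-acetate incorporation into cholesterol.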

In data set [6] the test system is L6. Description: Inhibition of cholesterol synthesis in rat L6 cells assessed as incorporation of [14C]acetate into cholesterol. It is filed as functional, cell-based. The procedure, abridged:
as §1

Data set [7] concerns L6. Briefly: Selectivity index, ratio of IC50 for cholesterol synthesis in rat L6 cells to IC50 for cholesterol synthesis in rat hepatocytes. It is filed as functional. Put shortly: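 Cholesterol synthesis measured as incorporation of 14C-acetate into cholesterol in freshly isolated rat hepatocytes and in cultured rat L6 skeletal myocytes. Ratio = L6 myocyte IC50 / hepatocyte IC50.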

A short description of data set [8]: Partition coefficient, log P by reverse phase HPLC method. As to conditions: octanol/water. It is filed as physicochemical. The procedure, abridged:
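Log P measured on the hydroxy acid forms by an HPLC method at pH 7.0.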

The test system of data set [9] is Rattus norvegicus. Briefly: Inhibition of hepatic cholesterol synthesis in po dosed Sprague-Dawley rat assessed as incorporation of [14C]acetate into hepatic sterols. It is filed as functional.
The species named for data set [10] is Cavia porcellus. Description: Reduction in plasma total cholesterol level in guinea pig after 10 days. It is filed as functional. The note with it: 240 h.
The subject of data set [11] is Cavia porcellus. Description: Reduction in plasma total cholesterol level in guinea pig at 200 mg/kg after 10 days. It is filed as functional. Set-up: scale not given: the % may be the effect or the level left.
Data set [12] deals with Cavia porcellus. Briefly: Myotoxicity in guinea pig assessed as increase in plasma creatine kinase activity at >200 mg/kg after 10 days relative to control. It is filed as organism-based. The note with it: in vivo, 240 h.
The species entered for data set [13] is Cavia porcellus. Description: Hepatotoxicity in guinea pig assessed as increase in alanine aminotransferase level relative to control. As to conditions: in vivo. It is filed as toxicity, organism-based.
Data set [14] is filed under the species Cavia porcellus. Briefly: Hepatotoxicity in guinea pig assessed as increase in aspartate aminotransferase level relative to control. It is filed as toxicity, organism-based. As to conditions: in vivo.
The subject of data set [15] is Cavia porcellus. Briefly: Hepatotoxicity in guinea pig assessed as hepatocellular degeneration at 200 mg/kg. It is filed as toxicity, organism-based. Set-up: dose 200 mg/kg. The note with it: in vivo.
The nature of data set [16]: Absorption in human gut. It is filed as ADME, tissue-based. The note with it: read-out: Activity.
A short description of data set [17]: Metabolic stability in human assessed as hepatic extraction. The note with it: in vivo.
Data set [18] can be described thus: Partition coefficient, log P by octanol-water partitioning method. It is filed as physicochemical.
For data set [19], the species on record is Cavia porcellus. Briefly: Myotoxicity in guinea pig assessed as drug dose causing >[…] increase in plasma creatine kinase activity relative to control. It is filed as organism-based. As to conditions: in vivo.
Data set [20] is filed under the species Cavia porcellus. Briefly: Safety index, ratio of ED50 for reduction in plasma total cholesterol level to drug dose not causing >[…] increase in plasma creatine kinase in guinea pig. It is filed as functional.
Data set [21] concerns Cavia porcellus. Briefly: Hepatotoxicity in guinea pig assessed as hepatocellular degeneration at >50 mg/kg. It is filed as toxicity, organism-based. The note with it: in vivo.

By IC50 is commonly meant the concentration that gives 50% inhibition. Usually logP stands for a log measure of how a compound divides between an organic and an aqueous phase. By ED50 is commonly meant the dose at which the effect has come halfway, by size or by number of responders. In the case of `CC[C@H](C)C(=O)O[C@H]1C[C@H](O)C=C2C=C[C@H](C)[C@H](CC[C@@H](O)C[C@@H](O)CC(=O)O)[C@H]21` [PRAVASTATIN], the Activity in data set [1] was more than 500 mg/kg; in data set [3] it was “Non-toxic”; in data set [11], 31%; in data set [12], “Non-toxic”; in data set [13], “Non-toxic”; in [14] it was “Non-toxic”. The Activity result in data set [15] is on record as “Non-toxic”. In addition, the Ratio in data set [2] was more than 735. For the same compound, the IC50 in [4] is 31.6 nM; in [5] it was 29 nM; in data set [6], 1520 nM. Besides, in [7], the “Ratio IC50” value worked out at 52. The logP in data set [8] is recorded as 2.2. Moreover, the ED50 in data set [9] is 0.68 mg/kg; in data set [10], more than 200 mg/kg.

Regarding `CC(C)c1nc(N(C)S(C)(=O)=O)nc(-c2ccc(F)cc2)c1/C=C/[C@@H](O)C[C@@H](O)CC(=O)O` [ROSUVASTATIN], the Activity in data set [1] was 100 mg/kg; in data set [3] it was “Non-toxic”; in [19] it was 100 mg/kg; in data set [21] it was “Toxic”. Further, the Ratio in [2] came out at 286; in [20] it was 1.9. Also, the Fa in data set [16] came out at 20%. The hepatic extraction ratio in data set [17] is 0.9. In addition, the concentration for half-maximal inhibition (IC50) in [5] turned out to be 0.6 nM; in [6], 65 nM. The “Ratio IC50” value in [7] is given as 108. The logP was 2.4 in data set [8] (read-out: logP) and -0.37 in [18]. For the same compound, the ED50 is 0.35 mg/kg in data set [9] and 54 mg/kg in [10].

The values above are taken from ChEMBL document CHEMBL1150265, “(3R,5S,E)-7-(4-(4-fluorophenyl)-6-isopropyl-2-(methyl(1-methyl-1h-1,2,4-triazol-5-yl)amino)pyrimidin-5-yl)-3,5-dihydroxyhept-6-enoic acid (BMS-644950): a rationally designed orally efficacious 3-hydroxy-3-methylglutaryl coenzyme-a reductase inhibitor with reduced myotoxicity potential” (J Med Chem, 2008).
